Assay results taken from ChEMBL document CHEMBL1157227, “Cytotoxic pregnane steroids from the formosan soft coral Stereonephthya crystalliana” (J Nat Prod, 2006).
Values after ≈ are worked out from the molar mass of the structure shown.

Columns and labels:
P388 = assay: Cytotoxicity against mouse P388 cells; type: functional, cell-based
How it was run: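 P-388 mouse lymphocytic leukemia cells provided by an academic lab; in vitro cytotoxicity by a previously described procedure; result given as ED50 in µg/mL, with ED50 ≤ 4.0 µg/mL taken as significant for pure compounds.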

HT-29 = assay: Cytotoxicity against human HT29 cells; type: functional; details: read-out: ED50 (the source's name)
How it was run: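 HT-29 human colon adenocarcinoma cells from ATCC; in vitro cytotoxicity by a previously described procedure; result given as ED50 in µg/mL, with ED50 ≤ 4.0 µg/mL taken as significant for pure compounds.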

| Structure (SMILES) | IC50 (P388) | EC50 (HT-29) |
| --- | --- | --- |
| C=C[C@H]1CC[C@H]2[C@@H]3CC[C@H]4C[C@@H](O)CC[C@]4(CO)[C@H]3CC[C@]12C [STEREONSTEROID A] | 3.5 µg/mL (≈ 11 µM) | 7.5 µg/mL (≈ 23.5 µM) |
| C=C[C@H]1CC[C@H]2[C@@H]3CC[C@H]4C[C@@H](O[C@@H]5O[C@@H](C)[C@@H](OC(C)=O)[C@@H](O)[C@@H]5O)CC[C@]4(CO)[C@H]3CC[C@]12C [STEREONSTEROID C] | 3.1 µg/mL (≈ 6.12 µM) | 2.7 µg/mL (≈ 5.33 µM) |
| C=C[C@H]1CC[C@H]2[C@@H]3CC[C@H]4C[C@@H](OC(C)=O)CC[C@]4(C=O)[C@H]3CC[C@]12C [STEREONSTEROID B] | 1.6 µg/mL (≈ 4.46 µM) | 1.7 µg/mL (≈ 4.74 µM) |
| C=C[C@H]1CC[C@H]2[C@@H]3CC[C@H]4C[C@@H](O[C@@H]5O[C@@H](C)[C@@H](OC(C)=O)[C@@H](O)[C@@H]5O)CC[C@]4(C=O)[C@H]3CC[C@]12C [STEREONSTEROID E] | 3.8 µg/mL (≈ 7.53 µM) | 9.3 µg/mL (≈ 18.4 µM) |
| C=C[C@H]1CC[C@H]2[C@@H]3CC[C@H]4C[C@@H](O[C@@H]5O[C@@H](C)[C@@H](OC(C)=O)[C@@H](O)[C@@H]5O)CC[C@]4(C)[C@H]3CC[C@]12C [STEREONSTEROID F] | 9.4 µg/mL (≈ 19.2 µM) | 10.8 µg/mL (≈ 22 µM) |
| C=C[C@H]1CC[C@H]2[C@@H]3CC=C4C[C@@H](O[C@@H]5O[C@@H](C)[C@@H](O)[C@@H](OC(C)=O)[C@@H]5O)CC[C@]4(C)[C@H]3CC[C@]12C [STEREONSTEROID H] | 5.4 µg/mL (≈ 11.1 µM) | 5.3 µg/mL (≈ 10.8 µM) |
| C=C[C@H]1CC[C@H]2[C@@H]3CC[C@H]4C[C@@H](O[C@@H]5OC[C@@H](O)[C@H](O)[C@H]5O)CC[C@]4(C)[C@H]3CC[C@]12C [STEREONSTEROID I] | 5.9 µg/mL (≈ 13.6 µM) | 7.7 µg/mL (≈ 17.7 µM) |
| C=CC1CCC2C3CCC4CC(OC5OC(C)C(O)C(OC(C)=O)C5O)CCC4(C)C3CCC12C (stereo not drawn) | 13.3 µg/mL (≈ 27.1 µM) | 6.2 µg/mL (≈ 12.6 µM) |
| C=C[C@H]1CC[C@H]2[C@@H]3CC[C@H]4C[C@@H](O[C@@H]5O[C@@H](C)[C@@H](OC(C)=O)[C@@H](O)[C@@H]5O)CC[C@]4(COC(C)=O)[C@H]3CC[C@]12C [STEREONSTEROID D] | 4.9 µg/mL (≈ 8.93 µM) | 5.2 µg/mL (≈ 9.48 µM) |
